# Test system: HEK-293T
# Assay: Multiplex assay against HEK293T
# Type: toxicity, cell-based
# Conditions: human
# Summary of the method: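 Phenotypes for tubulin, mitochondrial mass and membrane permeability are expressed as per cents of healthy-nucleus cells. Cells were stained live at seeding with Hoechst33342, BioTracker Green Microtubule Cytoskeleton Dye, MitoTracker Red and Annexin V Alexa Fluor 680, then imaged after compound addition on a CQ1 microscope at 37°C and 5% CO2. Machine-learning gating in CellPathfinder separated Hoechst high-intensity objects from normal cells, divided normal cells by nuclear state (healthy, pyknosed, fragmented) and divided pyknosed cells into mitotic or apoptotic.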
# [1] = 12 h, 1 µM, compound concentration 1 uM, replicate 1
# [2] = 12 h, 1 µM, compound concentration 1 uM, replicate 2
# [3] = 12 h, 10 µM, compound concentration 10 uM, replicate 1
# [4] = 12 h, 10 µM, compound concentration 10 uM, replicate 2
# [5] = 24 h, 1 µM, compound concentration 1 uM, replicate 1
# [6] = 24 h, 1 µM, compound concentration 1 uM, replicate 2
# [7] = 24 h, 10 µM, compound concentration 10 uM, replicate 1
# [8] = 24 h, 10 µM, compound concentration 10 uM, replicate 2
# [9] = 48 h, 1 µM, compound concentration 1 uM, replicate 1
# [10] = 48 h, 1 µM, compound concentration 1 uM, replicate 2
# [11] = 48 h, 10 µM, compound concentration 10 uM, replicate 1
# [12] = 48 h, 10 µM, compound concentration 10 uM, replicate 2
smiles,measurement,setting,value
CC(C)c1noc(N2CCC(COc3ccc(-c4ccc(S(C)(=O)=O)cc4)nc3)CC2)n1 [GSK-1292263],Population Apoptotic (%),[1],37%
same,Population Fragmented Nuclei (%),[1],8%
same,Population Healthy Nuclei (%),[1],78%
same,Population Hoechst High Intensity Objects (%),[1],5%
same,Population Membrane Permeable-Phenotype (%),[1],0%
same,Population Mitochondria Different-Phenotype (%),[1],42%
same,Population Mitotic Cells (%),[1],62%
same,Population Normal (%),[1],94%
same,Population Pyknosed Nuclei (%),[1],12%
same,Population Tubulin-Different-Phenotype (%),[1],32%
same,Total Cell Count,[1],440
same,Population Apoptotic (%),[2],25%
same,Population Fragmented Nuclei (%),[2],6%
same,Population Healthy Nuclei (%),[2],86%
same,Population Hoechst High Intensity Objects (%),[2],6%
same,Population Mitochondria Different-Phenotype (%),[2],53%
same,Population Mitotic Cells (%),[2],74%
same,Population Normal (%),[2],93%
same,Population Pyknosed Nuclei (%),[2],7%
same,Population Tubulin-Different-Phenotype (%),[2],13%
same,Total Cell Count,[2],522
same,Population Apoptotic (%),[3],50%
same,Population Fragmented Nuclei (%),[3],6%
same,Population Healthy Nuclei (%),[3],71%
same,Population Hoechst High Intensity Objects (%),[3],13%
same,Population Membrane Permeable-Phenotype (%),[3],0%
same,Population Mitochondria Different-Phenotype (%),[3],69%
same,Population Mitotic Cells (%),[3],50%
same,Population Normal (%),[3],86%
same,Population Pyknosed Nuclei (%),[3],22%
same,Population Tubulin-Different-Phenotype (%),[3],55%
same,Total Cell Count,[3],311
same,Population Apoptotic (%),[4],43%
same,Population Fragmented Nuclei (%),[4],7%
same,Population Healthy Nuclei (%),[4],78%
same,Population Hoechst High Intensity Objects (%),[4],16%
same,Population Mitochondria Different-Phenotype (%),[4],77%
same,Population Mitotic Cells (%),[4],56%
same,Population Normal (%),[4],83%
same,Population Pyknosed Nuclei (%),[4],13%
same,Population Tubulin-Different-Phenotype (%),[4],40%
same,Total Cell Count,[4],279
same,Population Apoptotic (%),[5],23%
same,Population Fragmented Nuclei (%),[5],8%
same,Population Healthy Nuclei (%),[5],78%
same,Population Hoechst High Intensity Objects (%),[5],5%
same,Population Membrane Permeable-Phenotype (%),[5],0%
same,Population Mitochondria Different-Phenotype (%),[5],27%
same,Population Mitotic Cells (%),[5],76%
same,Population Normal (%),[5],94%
same,Population Pyknosed Nuclei (%),[5],12%
same,Population Tubulin-Different-Phenotype (%),[5],25%
same,Total Cell Count,[5],545
same,Population Apoptotic (%),[6],25%
same,Population Fragmented Nuclei (%),[6],7%
same,Population Healthy Nuclei (%),[6],82%
same,Population Hoechst High Intensity Objects (%),[6],3%
same,Population Mitochondria Different-Phenotype (%),[6],29%
same,Population Mitotic Cells (%),[6],74%
same,Population Normal (%),[6],96%
same,Population Pyknosed Nuclei (%),[6],9%
same,Population Tubulin-Different-Phenotype (%),[6],9%
same,Total Cell Count,[6],608
same,Population Apoptotic (%),[7],64%
same,Population Fragmented Nuclei (%),[7],8%
same,Population Healthy Nuclei (%),[7],79%
same,Population Hoechst High Intensity Objects (%),[7],8%
same,Population Membrane Permeable-Phenotype (%),[7],0%
same,Population Mitochondria Different-Phenotype (%),[7],58%
same,Population Mitotic Cells (%),[7],35%
same,Population Normal (%),[7],91%
same,Population Pyknosed Nuclei (%),[7],12%
same,Population Tubulin-Different-Phenotype (%),[7],49%
same,Total Cell Count,[7],384
same,Population Apoptotic (%),[8],46%
same,Population Fragmented Nuclei (%),[8],11%
same,Population Healthy Nuclei (%),[8],74%
same,Population Hoechst High Intensity Objects (%),[8],10%
same,Population Mitochondria Different-Phenotype (%),[8],59%
same,Population Mitotic Cells (%),[8],53%
same,Population Normal (%),[8],89%
same,Population Pyknosed Nuclei (%),[8],13%
same,Population Tubulin-Different-Phenotype (%),[8],28%
same,Total Cell Count,[8],354
same,Population Apoptotic (%),[9],22%
same,Population Fragmented Nuclei (%),[9],10%
same,Population Healthy Nuclei (%),[9],81%
same,Population Hoechst High Intensity Objects (%),[9],3%
same,Population Membrane Permeable-Phenotype (%),[9],1%
same,Population Mitochondria Different-Phenotype (%),[9],23%
same,Population Mitotic Cells (%),[9],77%
same,Population Normal (%),[9],96%
same,Population Pyknosed Nuclei (%),[9],8%
same,Population Tubulin-Different-Phenotype (%),[9],14%
same,Total Cell Count,[9],865
same,Population Apoptotic (%),[10],23%
same,Population Healthy Nuclei (%),[10],83%
same,Population Hoechst High Intensity Objects (%),[10],1%
same,Population Mitochondria Different-Phenotype (%),[10],14%
same,Population Mitotic Cells (%),[10],76%
same,Population Normal (%),[10],98%
same,Population Pyknosed Nuclei (%),[10],5%
same,Population Tubulin-Different-Phenotype (%),[10],10%
same,Total Cell Count,[10],882
same,Population Apoptotic (%),[11],32%
same,Population Fragmented Nuclei (%),[11],10%
same,Population Healthy Nuclei (%),[11],79%
same,Population Hoechst High Intensity Objects (%),[11],10%
same,Population Membrane Permeable-Phenotype (%),[11],0%
same,Population Mitochondria Different-Phenotype (%),[11],50%
same,Population Mitotic Cells (%),[11],67%
same,Population Normal (%),[11],89%
same,Population Pyknosed Nuclei (%),[11],9%
same,Population Tubulin-Different-Phenotype (%),[11],28%
same,Total Cell Count,[11],506
same,Population Apoptotic (%),[12],30%
same,Population Fragmented Nuclei (%),[12],13%
same,Population Healthy Nuclei (%),[12],78%
same,Population Hoechst High Intensity Objects (%),[12],5%
same,Population Mitochondria Different-Phenotype (%),[12],37%
same,Population Mitotic Cells (%),[12],69%
same,Population Normal (%),[12],94%
same,Population Pyknosed Nuclei (%),[12],8%
same,Population Tubulin-Different-Phenotype (%),[12],18%
same,Total Cell Count,[12],595
